In assay [1] the target is T1, Neutrophil elastase (Homo sapiens) (UniProt P08246).
T1 sequence (whole entry): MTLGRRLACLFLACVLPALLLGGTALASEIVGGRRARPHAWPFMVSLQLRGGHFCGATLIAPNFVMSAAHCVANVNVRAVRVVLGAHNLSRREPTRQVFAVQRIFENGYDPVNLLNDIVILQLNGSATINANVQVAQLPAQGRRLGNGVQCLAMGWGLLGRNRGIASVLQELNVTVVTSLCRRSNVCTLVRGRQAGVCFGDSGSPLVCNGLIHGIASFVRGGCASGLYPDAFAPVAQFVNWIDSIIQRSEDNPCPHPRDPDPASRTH
Put plainly: Apparent second-order inactivation rate constant was evaluated against human leukocyte Elastase; Inactive. The format is functional. In a few lines: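 Incubation method: human leukocyte elastase (300 nM) with inhibitor in 0.1 M HEPES, pH 7.25, 1% DMSO. Aliquots withdrawn periodically and assayed for residual activity with methoxysuccinyl-Ala-Ala-Pro-Val p-nitroanilide. Pseudo-first-order k_obs taken from slopes of ln(Et/Eo) versus time, then expressed as k_obs/[I] (M⁻¹ s⁻¹). Kinetics analysed by the Kitz–Wilson method.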

Assay [2] concerns the target T1, Neutrophil elastase (Homo sapiens). Put plainly: Apparent second-order inactivation rate constant was evaluated against human leukocyte Elastase. The format is functional.

Active and inactive are the calls of the source. The calls are words filed in the database; no cut-off is given here.

Regarding `O=C1c2ccccc2S(=O)(=O)N1CO`, the “K obs / 1 1/Ms” value in assay [1] was “inactive”.
Regarding `O=C1c2ccccc2S(=O)(=O)N1Cn1ccnc1`, the K obs / 1 1/Ms in assay [2] was 40.
Consider `O=C(/C=C/c1ccccc1)OCN1C(=O)c2ccccc2S1(=O)=O`, for which, in assay [2], the K obs / 1 1/Ms came out at 2240.
`O=C(CCc1ccccc1)OCN1C(=O)c2ccccc2S1(=O)=O`: in assay [2], the K obs / 1 1/Ms was determined as 2280.
`O=C1c2ccccc2S(=O)(=O)N1CF`: in assay [2], the K obs / 1 1/Ms stood at 4750.
For the compound `CC(=O)OCN1C(=O)c2ccccc2S1(=O)=O`, the K obs / 1 1/Ms in assay [2] was found to be 140.
Take `O=C(/C=C\Sc1ccccc1)OCN1C(=O)c2ccccc2S1(=O)=O`: the K obs / 1 1/Ms in assay [2] came to 5700.
As to `O=C(CSc1ccccc1)OCN1C(=O)c2ccccc2S1(=O)=O`, the K obs / 1 1/Ms in assay [2] worked out at 1790.
With `O=C(/C=C/Sc1ccccc1)OCN1C(=O)c2ccccc2S1(=O)=O`, in assay [2], the K obs / 1 1/Ms was 8390.
The same measure, in the same setting: to `O=C(C[S+]([O-])c1ccccc1)OCN1C(=O)c2ccccc2S1(=O)=O` (stereo unspecified) belongs 800; to `O=C(CS(=O)(=O)c1ccccc1)OCN1C(=O)c2ccccc2S1(=O)=O`, 780.
